Screens from PubChem.
Only a selection was taken, and hits are over-represented in it overall.
T cell HTS: T cell immune modulators affecting CD8 T cell-vesicle binding | 2C CD8+ T cell-vesicle binding, flow cytometry; hits give low values | response (vesicle binding), % at 7 µM | 330,000 tested, 0.068% active;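 active = response, share of CD8 T cells binding vesicles, and their 90th percentile fluorescence all below set limits, cut at about 80% in these data, passing the limit was not always enough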;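 note: values below 100% mean blocked vesicle binding to the CD8+ T cells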
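Assay system: 2C TCR transgenic mouse naive CD8+ T cells, MACS-purified | Read-out: CD8+ gate FL2 mean fluorescence as % of same-row positive control | Signal: High-throughput flow cytometry with anti-B7-1 and anti-CD8 staining | Timing: Binding step 1.5 h, 37 °C, antibody labelling 20 min, ice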
ALR H2O2 inh: human ALR oxidase inhibition via reduced H2O2. P55789. purified ALR, DTT oxidation, H2O2 HRP-luminol luminescence. inhibition, % (concentration not given with the values). 290,000 tested, 3.8% active;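 active = mean replicate inhibition above about 79%, with every replicate also reaching it, limit read from the data; inconclusive = only one of the two criteria met; inactive = mean below limit and not every replicate reaching it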
Target sequence (P55789 whole entry, looked up): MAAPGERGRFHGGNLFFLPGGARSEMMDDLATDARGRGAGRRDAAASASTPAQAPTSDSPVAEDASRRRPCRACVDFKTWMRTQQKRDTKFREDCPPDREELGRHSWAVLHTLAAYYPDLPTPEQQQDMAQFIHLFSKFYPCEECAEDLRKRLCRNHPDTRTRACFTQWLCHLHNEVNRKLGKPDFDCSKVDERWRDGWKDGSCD
N-glyco inh: blocks N-linked glycosylation in D54 reporter cells; D54 ERlucT glycosylation luciferase reporter, 24 h; percent of 100 nM tunicamycin response; reporter increase, % at 12.5 µM; 360,000 tested, 0.23% active; AID 588692;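 active = mean luciferase reporter signal, scaled so untreated is 0 and the glycosylation-blocking control 100, at or above a set limit in every replicate; inconclusive = mean reaches the limit but not every replicate does; inactive = mean below the limit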;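 note: luciferase carries N-glycosylation sites so blocking glycosylation raises the light; 0% = median of neutral control wells and 100% = median of 100 nM tunicamycin wells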
* hit, by the source's call; i = inactive; ? = inconclusive; / = no result shown.

SMILES	T cell HTS	ALR H2O2 inh	N-glyco inh
CCCCNC(=O)CSc1nc(O)c(Cc2ccc(OC)cc2)c(=O)[nH]1	i	/	-0.2
Cc1ccc(OCC(=O)N2CCCCCCC2)cc1	257.1	-7.5	1.2
CSCCC(NC(=O)c1ccco1)C(=O)NC1CCCCCC1 (stereo not given)	987.9	1.2	1.6
COc1ccc(N2C(=O)CSC23C(=O)N2CCCc4cccc3c42)cc1 (stereo not given)	474.7	10.0	-1.1
COc1ccc(CN(CC(=O)NC2CCCCC2)C(=O)CCC(=O)Nc2nccs2)cc1	409.5	-3.5	1.1
CCCCC(=O)Nc1c(-c2cccc(OC)c2)c(=O)c2ccccc2n1C	205.6	-43.3	0.3
O=C(CCl)NCc1cc(-c2ccc(Cl)cc2)no1	287.3	96.9*	8.0
Cn1c(SCc2ccc(C#N)cc2Cl)nc2ccccc21	433.0	95.9*	-8.8
OCCCNC(=S)Nc1ccc(Nc2ccccc2)cc1	296.6	99.1*	-0.6
Cn1cccc1/C=N/n1c(-c2ccco2)n[nH]c1=S	148.8	25.6	0.1
Cc1cc(/N=C/C=C2\N(C)c3ccccc3C2(C)C)n(CCC#N)n1	281.3	98.9*	-0.1
CCc1cc(C(=O)N/N=C/c2ccc(O)cc2)c2ccccc2n1	270.1	29.2	2.4
O=C(c1ccccc1)c1ccc2cc(O)ccc2c1	98.8	99.5*	1.1
CCN1C(=O)CC(C(=O)NC)SC1=Nc1cc(Cl)c(O)c(Cl)c1 (stereo not given)	400.4	98.9*	1.8
C/C(N)=C(/C#N)C(=O)COC(=O)c1cc2c(s1)CCC(C)C2 (stereo not given)	316.0	96.2*	1.8
O=C(NN=C1CCCCCCCCCCC1)c1ccccc1F	233.3	-0.8	1.2
COc1c(C)cc(C(=O)C2CCCN(C(=O)Cn3nc(C)nc3C)C2)cc1C (stereo not given)	854.5	2.4	0.4
COC(=O)/C(N=Nc1c(C)n(C)n(-c2ccccc2)c1=O)=C(\C)O	171.8	72.0	-0.2
CCN(CC(=O)Nc1c(F)cccc1F)C(=O)C1Cc2ccccc2CN1S(=O)(=O)CC (stereo not given)	237.3	-5.7	1.3
COc1ccccc1NC(=O)CSC1=NCCN1	402.1	98.5*	-0.3
CNC(=O)c1c(NC(=O)CCS(=O)(=O)c2ccc(F)cc2)sc(C)c1C	230.9	/	-0.9
Cc1ccc(NC(=O)Nc2ncnc3nc[nH]c23)cc1	85.5	-2.8	-2.4
Nc1cc(=O)[nH]c(SCc2csc(-c3ccccc3)n2)n1	212.4	99.1*	3.4
CN(C(=O)C1CCCO1)C1CCS(=O)(=O)C1 (stereo not given)	219.1	-8.3	0.9
CC(=O)NCC(=O)OC(C)C(=O)Nc1ccc(C(C)=O)cc1 (stereo not given)	325.6	-27.2	1.7
SMILES	T cell HTS	ALR H2O2 inh	N-glyco inh
COc1cc(CN2CCc3ccccc3C2)cc([N+](=O)[O-])c1O	649.6	4.2	2.6
CC(=O)Nc1c(C(=O)O)[nH]c2ccccc12	364.6	7.4	0.5
Cc1cccn2c(=O)c3cc(C(=O)NC4CCCC4)c(=N)n(CCc4ccccc4)c3nc12	239.0	/	29.9*
COCCN1C(=O)CCC1(C)C(=O)NC1CCCC1 (stereo not given)	/	/	1.7
CC(C)C(C)NC(=O)CN1C(=O)NC2(CCc3ccccc32)C1=O (stereo not given)	651.6	1.5	0.2
CCOC1=CC2=C(C(=O)C(Cl)=CC2=O)[C@@H]2CN(S(=O)(=O)c3ccc(C)cc3)[C@@H](c3ccccc3)[C@H]12	/	/	9.0
CN(C)c1ccc(N=C/C=C2\N(C)c3ccccc3C2(C)C)cc1	238.7	99.0*	-9.1
COc1ccc(C(=O)NC2CCCCCC2)cc1OC1CCN(C(C)=O)CC1	269.1	93.3*	1.4
CC12CCC3C(CCC4N(CCO)CCC34C)C1CCC2O (stereo not given)	351.3	0.3	2.7
O=C(O)c1cccc(-n2cccc2C=C2C(=O)c3ccccc3C2=O)c1	226.1	-1.8	-2.6
Cn1c(=O)[nH]c(=O)c2c1nc1n2CCCN1Cc1ccccc1	383.1	4.5	5.0
Cc1cccc(CN2CCN(C(=O)CN(C)C(C)C(=O)Nc3ccc(C(N)=O)cc3)CC2)c1 (stereo not given)	419.7	-4.2	1.3
Cc1cc(C)c2nc(-c3ccccn3)cc(C(=O)NCc3ccco3)c2c1	533.5	89.1*	2.2
O=[N+]([O-])c1ccccc1S(=O)(=O)n1cnc2ccccc21	156.8	94.9*	1.5
Cc1cc(=O)oc2cc(OC(C)C(=O)O)c(Cl)cc12 (stereo not given)	306.6	1.4	0.4
O=C(CSc1nc2ccccc2n1CCc1ccccc1)c1ccc(O)c(O)c1	/	/	-0.4
COc1ccc(NC(=O)N(C)C[C@@H]2OCc3cnnn3CCCC(=O)N([C@@H](C)CO)C[C@H]2C)c(OC)c1	/	/	2.1
COc1ccc(O)c(/C=N/NC(=O)CCC(=O)Nc2ccc(F)cc2)c1	221.4	4.4	2.4
CCCc1cc(=O)oc2c(CN3CCOCC3)c(O)ccc12	117.5	12.4	-0.7
O=[N+]([O-])c1ccc(C(O)CN2CCN(c3ccccc3)CC2)cc1 (stereo not given)	271.9	7.0	2.7
COc1ccc(-n2c(C)cc(C(=O)CCl)c2C)cc1	530.8	37.6	23.7
O=C(CN1CCCc2ccccc21)N/N=C/c1ccc(O)cc1O	71.7	98.4*	-3.7
OCc1ccc(N=Nc2ccccc2)cc1	913.0	-9.9	-8.6
O=C(Nc1ccccn1)C1CCN(C(=O)Nc2ccccc2)CC1	905.6	-6.9	5.2
CC(C)(C)C1CCc2c(sc(NC(=O)C3CC=CCC3C(=O)O)c2C#N)C1 (stereo not given)	244.1	96.9*	2.0
SMILES	T cell HTS	ALR H2O2 inh	N-glyco inh
O=C(CSc1ncnc2ccccc12)Nc1cccc(S(=O)(=O)N2CCCC2)c1	477.5	99.3*	0.2
CCN(CC)S(=O)(=O)c1cccc(-c2n[nH]c(=S)n2/N=C/c2ccc(OC)cc2)c1	225.3	/	2.1
Cc1cc(O)c(C(=O)/C=C/c2ccc(Cl)cc2)c(=O)o1	237.5	12.2	-0.6
O=C(CCl)N(c1ccc(Cl)cc1)c1c[nH]c2ccccc12	426.5	97.9*	-0.6
Cn1cnc([N+](=O)[O-])c1Sc1ccc(C(C)(C)C)cc1	149.5	-2.4	6.3
COc1cccc(/C=C2\Oc3cc(OC(=O)N4CCOCC4)ccc3C2=O)c1	358.1	0.6	-3.1
CC(CC(=O)N1CCc2ccccc21)S(=O)(=O)c1ccc2c(c1)NC(=O)CO2 (stereo not given)	135.8	6.4	0.5
O=S(=O)(c1cccc(-c2csc(-c3cccnc3)n2)c1)N1CCCCC1	311.1	97.9*	-2.0
c1ccc(-c2ccc3ncccc3n2)cc1	/	/	1.6
CCCc1nc(SCC(=O)NC2CCCC2)c2ccccc2n1	179.4	/	0.1
CCCS(=O)(=O)NC(=O)C1(C)CCN(C(=O)c2cccc(C(F)(F)F)c2)C1 (stereo not given)	/	/	1.5
Cc1n[nH]c(=O)c2c(NC(=O)CSc3ccc(F)cc3)oc(C)c12	415.1	/	4.2
Cc1ccc(C)c(C(=O)CCC(=O)N2CCN(c3ncccn3)CC2)c1	256.1	10.2	1.9
CCc1c(O)nc(SCC(=O)NCc2ccco2)[nH]c1=O	184.8	97.9*	2.4
O=C(COC(=O)c1ccc(S(=O)(=O)N2CCCCC2)cc1)Nc1ccccc1Cl	/	/	2.0
O=C(Nc1ccc(S(=O)(=O)N2CCCC2)cc1)C1CC(=O)N(c2ccc(F)cc2)C1 (stereo not given)	94.4	/	-2.9
COc1ccc(C(CNC(=O)COc2ccc(F)cc2Cl)N2CCOCC2)cc1 (stereo not given)	/	/	-3.2
C[C@@H]1CN([C@@H](C)CO)S(=O)(=O)c2ccc(Br)cc2O[C@@H]1CN(C)C(=O)C1CC1	/	/	-0.1
CC1(C)OC(=O)C2=C(C[C@@H](C3CCCCC3)O[C@H]2c2ccc(F)cc2)O1	/	/	-3.2
O=C(CCNS(=O)(=O)c1ccccc1C(F)(F)F)N1CCN(c2ccccc2O)CC1	295.1	98.6*	-3.1
NC(=O)NC(CC(=O)NCc1ccc2c(c1)OCO2)c1ccccc1Cl (stereo not given)	78.1	-5.0	1.9
CSc1nc(O)c(Nc2ccccc2)c(=O)[nH]1	/	/	0.9
O=C(NCc1ccco1)c1cc(-c2ccccc2)c(N2CCOCC2)s1	261.4	86.6*	-2.9
